In ChEMBL document CHEMBL1139934, “Synthesis and biological activity of imidazopyridine anticoccidial agents: part I” (Eur J Med Chem, 2007):

Columns and labels:
Eimeria acervulina [1] = assay: Anticococcidal activity against Eimeria acervulina in Chick assessed as reduction in oocyte at 12.5 ppm relative to control; assay type: functional; set-up: scale not given: the % may be the effect or the level left
Method in brief: (§1)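 Expanded Mini-Assay Coccidiosis (ExMAC) in chickens infected with E. tenella, E. acervulina, E. mitis and E. maxima. Compound given in the feed at the stated ppm. Efficacy for each species is scored 0 to 4 from the percent oocyst reduction relative to an untreated control. Where a compound was tested more than once, all values are reported.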

Eimeria tenella [2] = assay: Anticococcidal activity against Eimeria tenella in Chick assessed as reduction in oocyte at 12.5 ppm relative to control; assay type: functional; set-up: scale not given: the % may be the effect or the level left; method in brief: as §1
Eimeria mitis [3] = assay: Anticococcidal activity against Eimeria mitis in Chick assessed as reduction in oocyte at 12.5 ppm relative to control; assay type: functional; set-up: scale not given: the % may be the effect or the level left; method in brief: as §1
Eimeria maxima [4] = assay: Anticococcidal activity against Eimeria maxima in Chick assessed as reduction in oocyte at 12.5 ppm relative to control; assay type: functional; set-up: scale not given: the % may be the effect or the level left; method in brief: as §1
Eimeria maxima [5] = assay: Anticococcidal activity against Eimeria maxima in Chick assessed as reduction in oocyte at 25 ppm relative to control; assay type: functional; set-up: scale not given: the % may be the effect or the level left; method in brief: as §1
Eimeria acervulina [6] = assay: Anticococcidal activity against Eimeria acervulina in Chick assessed as reduction in oocyte at 25 ppm relative to control; assay type: functional; set-up: scale not given: the % may be the effect or the level left; method in brief: as §1
Eimeria mitis [7] = assay: Anticococcidal activity against Eimeria mitis in Chick assessed as reduction in oocyte at 25 ppm relative to control; assay type: functional; set-up: scale not given: the % may be the effect or the level left; method in brief: as §1
Eimeria tenella [8] = assay: Anticococcidal activity against Eimeria tenella in Chick assessed as reduction in oocyte at 25 ppm relative to control; assay type: functional; set-up: scale not given: the % may be the effect or the level left; method in brief: as §1
[9] = target: cGMP-dependent protein kinase (Eimeria tenella, UniProt Q8MMZ8); assay: Inhibition of Eimeria tenella cGMP-dependent protein kinase by Ten_K assay
Method in brief: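 Ten_K (Tenella Kinase) assay measuring inhibition of E. tenella PKG enzyme activity. Result expressed as the concentration giving 50% inhibition (IC50, nM). Where a compound was tested more than once, all values are reported.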

Eimeria mitis [10] = assay: Anticococcidal activity against Eimeria mitis in Chick assessed as reduction in oocyte at 6.25 ppm relative to control; assay type: functional; set-up: scale not given: the % may be the effect or the level left; method in brief: as §1
Eimeria tenella [11] = assay: Anticococcidal activity against Eimeria tenella in Chick assessed as reduction in oocyte at 6.25 ppm relative to control; assay type: functional; set-up: scale not given: the % may be the effect or the level left; method in brief: as §1
Eimeria acervulina [12] = assay: Anticococcidal activity against Eimeria acervulina in Chick assessed as reduction in oocyte at 6.25 ppm relative to control; assay type: functional; set-up: scale not given: the % may be the effect or the level left; method in brief: as §1
Eimeria maxima [13] = assay: Anticococcidal activity against Eimeria maxima in Chick assessed as reduction in oocyte at 6.25 ppm relative to control; assay type: functional; set-up: scale not given: the % may be the effect or the level left; method in brief: as §1

Chain of cGMP-dependent protein kinase (Q8MMZ8 whole entry): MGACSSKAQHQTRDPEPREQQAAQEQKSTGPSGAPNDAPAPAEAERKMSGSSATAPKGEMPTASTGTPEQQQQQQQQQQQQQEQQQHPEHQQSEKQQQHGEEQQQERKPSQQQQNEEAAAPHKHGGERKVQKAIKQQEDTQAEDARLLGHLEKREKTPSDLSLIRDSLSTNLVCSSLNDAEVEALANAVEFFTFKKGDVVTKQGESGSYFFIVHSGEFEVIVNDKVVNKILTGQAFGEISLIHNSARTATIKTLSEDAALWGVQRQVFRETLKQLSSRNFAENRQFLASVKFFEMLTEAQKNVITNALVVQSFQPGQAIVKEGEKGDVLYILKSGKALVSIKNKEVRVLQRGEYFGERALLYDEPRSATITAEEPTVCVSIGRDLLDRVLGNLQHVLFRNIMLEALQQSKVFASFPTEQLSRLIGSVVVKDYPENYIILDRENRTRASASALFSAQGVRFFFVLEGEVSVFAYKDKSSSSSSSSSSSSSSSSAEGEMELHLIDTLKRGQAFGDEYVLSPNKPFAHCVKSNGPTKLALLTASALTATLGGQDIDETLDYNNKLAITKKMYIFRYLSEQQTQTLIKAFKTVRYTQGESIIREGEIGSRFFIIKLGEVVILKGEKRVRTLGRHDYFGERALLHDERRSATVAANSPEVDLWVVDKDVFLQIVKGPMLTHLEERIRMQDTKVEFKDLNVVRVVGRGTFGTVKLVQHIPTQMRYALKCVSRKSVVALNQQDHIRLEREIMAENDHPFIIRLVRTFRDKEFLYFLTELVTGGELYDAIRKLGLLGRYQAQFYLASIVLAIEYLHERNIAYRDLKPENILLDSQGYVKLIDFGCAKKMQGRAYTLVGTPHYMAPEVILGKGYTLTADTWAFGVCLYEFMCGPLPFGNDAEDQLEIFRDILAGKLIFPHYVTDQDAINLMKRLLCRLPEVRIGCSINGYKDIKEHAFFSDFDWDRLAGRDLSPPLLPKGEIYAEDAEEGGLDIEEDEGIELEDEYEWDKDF

Row | Structure (SMILES) | Activity (Eimeria acervulina [1]) [%] | Activity (Eimeria tenella [2]) [%] | Activity (Eimeria mitis [3]) [%] | Activity (Eimeria maxima [4]) [%] | Activity (Eimeria maxima [5]) [%] | Activity (Eimeria acervulina [6]) [%] | Activity (Eimeria mitis [7]) [%] | Activity (Eimeria tenella [8]) [%] | IC50 [9] [nM] | Activity (Eimeria mitis [10]) [%] | Activity (Eimeria tenella [11]) [%] | Activity (Eimeria acervulina [12]) [%] | Activity (Eimeria maxima [13]) [%]
1 | CCCNc1nccc(-c2c(-c3ccc(F)cc3)nc3cc(CN(C)C)ccn23)n1 | 80 | 80 | 80 | 80 |  |  |  |  |  |  |  |  | 
2 | CN(C)Cc1ccn2c(-c3nc(N)ncc3C#N)c(-c3ccc(F)cc3)nc2c1 |  |  |  |  | <50 | <50 | <50 | <50 | 1.6 |  |  |  | 
3 | CN(C)Cc1ccn2c(-c3ccnc(NC=O)n3)c(-c3ccc(F)cc3)nc2c1 | 80 | 80 | 50 | 80 |  |  |  |  | 0.45 | <50 | 80 | 80 | 80
4 | CN(C)Cc1ccn2c(-c3ccnc(NS(=O)(=O)c4ccccc4)n3)c(-c3ccc(F)cc3)nc2c1 |  |  |  |  | <50 | <50 | <50 | <50 | 0.25 |  |  |  | 
5 | COCCCNc1nccc(-c2c(-c3ccc(F)cc3)nc3cc(CN(C)C)ccn23)n1 |  |  |  |  | 50 | 80 | <50 | 80 | 0.25 |  |  |  | 
6 | CCCCC(=O)Nc1nccc(-c2c(-c3ccc(F)cc3)nc3cc(CN(C)C)ccn23)n1 | 50 | 50 |  | 80 | 80 | 80 | 80 | 80 | 0.25 | <50 | < 50 | 80 | 80
7 | CCC(=O)Nc1nccc(-c2c(-c3ccc(F)cc3)nc3cc(CN(C)C)ccn23)n1 | <50 | 80 | <50 | 80 | 80 | 80 | 80 | 80 | 0.3 | <50 | <50 | <50 | 
8 | CN(C)Cc1ccn2c(-c3ccnc(NCc4ccc(F)c(F)c4)n3)c(-c3ccc(F)cc3)nc2c1 |  |  |  |  | <50 | <50 | <50 | <50 | 0.06 |  |  |  | 
9 | Cc1cc(-c2nc3cc(CN(C)C)ccn3c2-c2ccnc(N)n2)ccc1F | 80 | 80 | 80 |  |  | 80 | 80 | 80 | 0.23 | 80 | 80 | 80 | 
10 | CN(C)Cc1ccn2c(-c3ccnc(Nc4ccccn4)n3)c(-c3ccc(F)cc3)nc2c1 | <50 | 80 | 80 | 50 | 80 | <50 | 80 | 80 | 0.4 |  |  |  | 
11 | Cc1ccc(CNc2nccc(-c3c(-c4ccc(F)cc4)nc4cc(CN(C)C)ccn34)n2)cc1 |  |  |  |  | 80 | 50 | <50 | <50 | 0.121 |  |  |  | 
12 | CN(C)Cc1ccn2c(-c3ccnc(NC(=O)C4CCCC4)n3)c(-c3ccc(F)cc3)nc2c1 | <50 | 80 | 80 |  |  | 80 | 80 | 80 | 0.21 | <50 | < 50 | <50 | 
13 | CN(C)Cc1ccn2c(-c3ccnc(NCc4ccccc4Cl)n3)c(-c3ccc(F)cc3)nc2c1 |  |  |  |  | 80 | <50 | <50 | 50 | 0.056 |  |  |  | 
14 | Cc1cccc(CNc2nccc(-c3c(-c4ccc(F)cc4)nc4cc(CN(C)C)ccn34)n2)c1 |  |  |  |  | <50 | <50 | <50 | 80 | 0.083 |  |  |  | 
15 | CN(C)Cc1ccn2c(-c3ccnc(N)n3)c(-c3ccc(F)c(Br)c3)nc2c1 |  |  |  |  | 80 | 80 | <50 | 80 | 0.16 |  |  |  | 
16 | CCNc1nccc(-c2c(-c3ccc(F)cc3)nc3cc(CN(C)C)ccn23)n1 | 80 | 80 | <50 | 80 | 80 | 80 | 80 | 80 | 0.23 | <50 | <50 |  | 80
